Data on two compounds can be found in ChEMBL document CHEMBL4257448, “Deciphering the origins of molecular toxicity of combretastatin A4 and its glycoconjugates: interactions with major drug transporters and their safety profiles in vitro and in vivo” (Medchemcomm, 2017).

The target of data set [1] is T1, Solute carrier organic anion transporter family member 2B1 (Homo sapiens, UniProt O94956).
T1 sequence (O94956 whole entry): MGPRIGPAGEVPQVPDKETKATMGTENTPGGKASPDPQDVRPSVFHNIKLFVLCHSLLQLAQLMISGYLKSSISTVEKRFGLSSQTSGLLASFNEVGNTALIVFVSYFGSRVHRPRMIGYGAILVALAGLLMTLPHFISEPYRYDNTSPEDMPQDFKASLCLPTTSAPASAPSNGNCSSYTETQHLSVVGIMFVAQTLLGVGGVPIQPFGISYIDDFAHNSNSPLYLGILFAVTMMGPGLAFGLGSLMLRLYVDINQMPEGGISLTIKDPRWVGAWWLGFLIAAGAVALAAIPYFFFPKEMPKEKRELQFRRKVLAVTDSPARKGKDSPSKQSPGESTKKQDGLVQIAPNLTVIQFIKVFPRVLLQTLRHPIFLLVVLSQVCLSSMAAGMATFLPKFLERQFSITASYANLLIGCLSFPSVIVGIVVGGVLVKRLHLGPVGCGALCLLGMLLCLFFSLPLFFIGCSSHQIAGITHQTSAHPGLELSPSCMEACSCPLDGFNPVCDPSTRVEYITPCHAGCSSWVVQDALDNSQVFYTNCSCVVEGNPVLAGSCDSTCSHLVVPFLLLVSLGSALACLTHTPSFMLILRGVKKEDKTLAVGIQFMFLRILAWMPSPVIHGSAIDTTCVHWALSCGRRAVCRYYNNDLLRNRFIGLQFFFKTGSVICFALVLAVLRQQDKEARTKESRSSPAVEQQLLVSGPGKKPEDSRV
The data set can be described thus: Inhibition of human OATP2B1 expressed in HEK293 cells assessed as DBF uptake after 5 mins by fluorescence assay. Type of data set: cell-based. Particulars: for inhibition (INH): human, hek293, 5 min. The method, boiled down: (§1)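 Stably transfected HEK293 cells (human OAT1, OAT3, OCT1, OCT2, OATP1B3, OATP2B1) and mock cells were assayed 16 h after seeding in HEPES uptake buffer, pH 7.2, with fluorescent probe ± compound. Incubation was 5 min for OAT1/3 and OATPs, and 10 min for OCT1/2. Reference inhibitors were probenecid (OATs), quinine (OCTs) and rifampicin (OATPs). Uptake was stopped with ice-cold PBS and cells were lysed in Tris/Triton. Fluorescence was normalised to BCA protein; triplicates, repeated 2–3 times.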

Data set [2] deals with T2, Solute carrier family 22 member 6 (Homo sapiens, UniProt Q4U2R8).
T2 sequence (Q4U2R8 whole entry): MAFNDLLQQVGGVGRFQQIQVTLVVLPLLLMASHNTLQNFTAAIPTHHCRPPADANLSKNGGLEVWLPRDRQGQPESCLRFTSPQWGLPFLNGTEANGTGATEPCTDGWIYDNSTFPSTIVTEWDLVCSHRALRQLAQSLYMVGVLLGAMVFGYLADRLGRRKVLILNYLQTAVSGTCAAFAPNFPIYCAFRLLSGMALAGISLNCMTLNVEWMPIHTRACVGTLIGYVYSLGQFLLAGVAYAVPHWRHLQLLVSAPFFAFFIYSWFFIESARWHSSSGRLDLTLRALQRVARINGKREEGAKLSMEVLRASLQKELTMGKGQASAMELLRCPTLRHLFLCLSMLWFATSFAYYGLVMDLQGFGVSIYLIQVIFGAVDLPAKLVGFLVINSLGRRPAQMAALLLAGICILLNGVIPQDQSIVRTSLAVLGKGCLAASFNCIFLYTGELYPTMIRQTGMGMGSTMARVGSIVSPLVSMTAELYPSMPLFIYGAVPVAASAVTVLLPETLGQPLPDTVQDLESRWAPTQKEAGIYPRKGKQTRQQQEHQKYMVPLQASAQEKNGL
The data set can be described thus: Inhibition of human OAT1 expressed in HEK293 cells assessed as 6-CF uptake after 5 mins by fluorescence assay. In kind it is cell-based. Particulars: for inhibition (INH): human, hek293, 5 min. The method, boiled down: as §1

The target of data set [3] is T3, Solute carrier family 22 member 1 (Homo sapiens, UniProt O15245).
T3 sequence (O15245 whole entry): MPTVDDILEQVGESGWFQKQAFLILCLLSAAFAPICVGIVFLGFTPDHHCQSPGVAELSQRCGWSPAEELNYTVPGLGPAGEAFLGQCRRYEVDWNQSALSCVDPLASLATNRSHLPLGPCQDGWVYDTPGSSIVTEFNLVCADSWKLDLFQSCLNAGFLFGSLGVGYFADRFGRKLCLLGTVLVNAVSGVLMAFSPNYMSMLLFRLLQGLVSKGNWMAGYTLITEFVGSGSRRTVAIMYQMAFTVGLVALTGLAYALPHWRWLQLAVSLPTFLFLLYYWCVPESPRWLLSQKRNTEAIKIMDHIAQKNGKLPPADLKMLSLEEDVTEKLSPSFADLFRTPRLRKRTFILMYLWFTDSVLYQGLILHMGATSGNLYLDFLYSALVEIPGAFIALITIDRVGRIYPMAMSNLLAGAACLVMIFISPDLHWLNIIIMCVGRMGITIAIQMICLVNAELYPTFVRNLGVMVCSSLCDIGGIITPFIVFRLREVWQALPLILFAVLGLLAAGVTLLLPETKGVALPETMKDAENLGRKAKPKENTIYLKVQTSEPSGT
Put plainly: Inhibition of human OCT1 expressed in HEK293 cells assessed as Asp+ uptake after 10 mins by fluorescence assay. Type of data set: cell-based. The note with it: for inhibition (INH): human, hek293, 10 min. The method, boiled down:
as §1

For data set [4], the system named is DU-145. Put plainly: Cytotoxicity against human DU145 cells assessed as reduction in cell viability up to 20 uM after 24 hrs by MTT assay. In kind it is functional, cell-based. The method, boiled down:
(§2)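 Cells were grown as adherent monolayers at 37 °C in 5% CO2: SKOV3 in advanced DMEM, DU145 and MB231 in RPMI-1640 with glutamine and 10% FBS. They were seeded at 2000–7500 cells/well, treated on day 1 for 24 h with drug in DMSO (final DMSO <0.1%), then given MTT at 0.83 mg mL−1 final overnight. After SDS/HCl lysis, A570 was read as percent of drug-free control; five replicate wells.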
In general terms: Tetrazolium dyes change colour on reduction, which living cells bring about.

Data set [5] has as its system MDA-MB-231. The data set can be described thus: Cytotoxicity against human MDA-MB-231 cells assessed as reduction in cell viability up to 20 uM after 24 hrs by MTT assay. Type of data set: functional, cell-based. The method in brief:
as §2

Activity calls are given as the source filed them. No cut-off for these calls is given here.

In general, IC50 refers to the midpoint of a concentration-inhibition curve.

Consider `COc1ccc(/C=C\c2cc(OC)c(OC)c(OC)c2)cc1O` [COMBRETASTATIN A4], for which the half-inhibitory concentration (IC50) in data set [1] was 12.3 µM; in data set [2], 41.4 µM; in data set [3], above 200 µM. The “inhibition (INH)” value in data set [1], in data set [2] and in data set [3] was “Dose-dependent effect” each time. Besides, the result in data set [4] and in data set [5] was Active.

Regarding `COc1ccc(/C=C\c2cc(OC)c(OC)c(OC)c2)cc1O[C@@H]1O[C@H](CO)[C@@H](O)[C@H](O)[C@H]1O`, the IC50 in data set [1], in data set [2] and in data set [3] was above 200 µM throughout. In addition, the “inhibition (INH)” value in data set [1], in data set [2] and in data set [3] was “Dose-dependent effect” throughout. Further, the outcome in data set [4] and in data set [5] was Active.
